Source: BindingDB's records for doi:10.1021/jm00151a016 (1986)
Positions of bridges follow the written chain, without caps; N, C: chain ends. Non-standard residues stand in square brackets, D forms with d. Residues, ends and D or L forms follow the SMILES beside them. NMeA = CN[C@@H](C)C(=O)O; Sar = CNCC(=O)O

Legend:
[1] = target: Vasopressin V1a/V1b receptor (Rattus norvegicus, UniProt P30560+P48974); assay: Binding affinity against plasma membrane from rat liver using [3H]-AVP as a radioligand
Chain of Vasopressin V1a/V1b receptor (P30560 whole entry): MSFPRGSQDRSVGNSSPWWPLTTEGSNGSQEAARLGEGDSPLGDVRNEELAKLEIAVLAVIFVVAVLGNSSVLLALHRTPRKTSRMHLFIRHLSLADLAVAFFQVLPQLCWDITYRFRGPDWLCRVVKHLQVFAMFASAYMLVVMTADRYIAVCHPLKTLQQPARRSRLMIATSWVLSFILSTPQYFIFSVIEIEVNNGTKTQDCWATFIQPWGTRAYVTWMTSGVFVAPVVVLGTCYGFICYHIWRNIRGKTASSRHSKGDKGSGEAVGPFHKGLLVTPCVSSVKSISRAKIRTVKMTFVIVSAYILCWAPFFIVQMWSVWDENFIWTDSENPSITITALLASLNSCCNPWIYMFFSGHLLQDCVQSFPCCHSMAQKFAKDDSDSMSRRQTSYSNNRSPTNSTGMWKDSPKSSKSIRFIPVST
Chain of Vasopressin V1a/V1b receptor (P48974 whole entry): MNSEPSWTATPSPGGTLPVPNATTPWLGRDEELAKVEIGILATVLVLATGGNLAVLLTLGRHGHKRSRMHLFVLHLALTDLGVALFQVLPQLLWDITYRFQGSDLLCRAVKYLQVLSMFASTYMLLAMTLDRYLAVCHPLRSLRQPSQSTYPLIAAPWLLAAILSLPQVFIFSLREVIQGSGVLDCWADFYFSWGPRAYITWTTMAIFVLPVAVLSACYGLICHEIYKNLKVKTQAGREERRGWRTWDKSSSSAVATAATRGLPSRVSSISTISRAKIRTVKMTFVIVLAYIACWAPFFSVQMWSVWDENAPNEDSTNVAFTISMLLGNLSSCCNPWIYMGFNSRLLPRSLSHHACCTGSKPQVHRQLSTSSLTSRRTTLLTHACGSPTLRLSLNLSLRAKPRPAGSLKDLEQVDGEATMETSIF
Summary of the method: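 Competition binding with [3H]AVP to plasma membranes, 30 min incubation; for rat liver membranes the standard medium included bacitracin (1 mg/mL). Apparent KD and slope factor b from weighted nonlinear least-squares fit of displacement curves to logistic curves; [3H]AVP parameters from direct binding. Mean ±SE of two experiments.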

Vasopressin V2 receptor = Vasopressin V2 receptor (Bos taurus, UniProt P48044); assay: ChEBML_214690
Chain of Vasopressin V2 receptor (P48044 whole entry): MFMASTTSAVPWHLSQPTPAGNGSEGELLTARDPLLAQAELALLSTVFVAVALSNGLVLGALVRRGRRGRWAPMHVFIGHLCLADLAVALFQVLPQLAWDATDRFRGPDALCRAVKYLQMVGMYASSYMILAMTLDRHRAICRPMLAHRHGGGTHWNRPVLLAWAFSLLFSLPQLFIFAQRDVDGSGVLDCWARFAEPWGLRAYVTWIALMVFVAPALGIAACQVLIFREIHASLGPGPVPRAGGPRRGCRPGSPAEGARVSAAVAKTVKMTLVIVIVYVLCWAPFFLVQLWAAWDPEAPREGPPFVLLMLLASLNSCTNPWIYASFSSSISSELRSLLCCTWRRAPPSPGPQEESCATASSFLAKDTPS
Text: Binding affinity against plasma membrane from bovine kidney inner medulla using [3H]AVP as a radioligand

SMILES	Kd [1]	Kd (Vasopressin V2 receptor)
C[C@@H](C(=O)N[C@@H](CCCN=C(N)N)C(=O)NCC(N)=O)N(C)C(=O)[C@@H]1CSSC[C@H](N)C(=O)N[C@@H](Cc2ccccc2)C(=O)N[C@@H](Cc2ccccc2)C(=O)N[C@@H](CCC(N)=O)C(=O)N[C@@H](CC(N)=O)C(=O)N1 (H-CFFQNC[NMeA]RG-NH2; disulfide 1-6)	110 nM	
CC(C)[C@@H]1NC(=O)[C@H](Cc2ccccc2)NC(=O)[C@H](Cc2ccc(O)cc2)NC(=O)[C@@H](N)CSSC[C@@H](C(=O)N(C)CC(=O)N[C@@H](CCCNC(=N)N)C(=O)NCC(N)=O)NC(=O)[C@H](CC(N)=O)NC1=O (H-CYFVNC[Sar]RG-NH2; disulfide 1-6)	110 nM	9.4 nM
CC(C)[C@H]1NC(=O)[C@H](Cc2ccccc2)NC(=O)[C@@H](Cc2ccc(O)cc2)NC(=O)CCSSC[C@@H](C(=O)N(C)[C@@H](C)C(=O)N[C@@H](CCCN=C(N)N)C(=O)NCC(N)=O)NC(=O)[C@H](CC(N)=O)NC1=O		9.4 nM
